Measurements: PubChem BioAssay AID540339 (Broad Institute, 2011)
Active and inactive are the calls of the source.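 How the source made its calls: active means compounds that lower cell viability signal with a fitted half-maximal concentration within ten times the top tested dose; inconclusive means flat curve inhibiting 30 to 70%, or an unreliable fit; inactive means the rest.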

Test system: not listed separately
Assay: growth inhibition of MALME3 cells – cell-based, CellTiter-Glo, dry powder samples, orthogonal assay for MITF inhibitor project, dose response (AID 540339)
Settings: MALME3 melanoma viability, CellTiter-Glo luminescence, 24 h; at 35 µM (top of the series)
Method in brief: (§1)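 Material: MALME3 melanoma cells. Medium: IMDM with 10% FBS, without phenol red. Dosing: compound dose-response series delivered by pin transfer. Schedule: 24 h compound treatment at 37 °C. Technique: CellTiter-Glo luminescence reporting cellular ATP.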

Row | SMILES | activity change, negative = inhibition
1 | CC1CCCCC1NC(=O)/C(C#N)=C/C=C/c1ccccc1[N+](=O)[O-] (stereo unspecified) | 2.17% (inactive)

Test system: MALME3 melanoma viability, CellTiter-Glo luminescence, 24 h
Assay: as above
Settings: not given
Method in brief: as §1

Row | SMILES | AC50 [µM]
2 | O=C(COc1ccccc1)N/N=C/c1ccc([N+](=O)[O-])o1 | 19.1
3 | CCN1c2ccccc2NC2N=C(OC)C(c3ccccc3)C21 (stereo unspecified) | 7.91
4 | CC1CN(C(=O)CCC(=O)NCCCN2CCC(Cc3ccccc3)CC2)c2cc(Cl)ccc2O1 (stereo unspecified) | 29.9
5 | O=c1c(Cl)c2oc3ccccc3nc-2c2ccccc12 | 18.2
6 | C=CCNC1=C(Cl)C(=O)c2ccccc2C1=O | 8.93
7 | O=C(Nc1ccc(-c2nc3ncccc3o2)cc1)c1ccc([N+](=O)[O-])o1 | 14.5
8 | Cc1ccc(C(C)C)c(OCc2nn(CC(=O)c3ccc(Cl)cc3)c3[n+]2CCCCC3)c1 | 23.1
9 | CCN(CC)CCNC(=O)c1c(C)n(-c2ccccc2)c2cc(Br)c(OC)cc12 | 34.1
10 | N=c1n(CCN2CCCC2)c2ccccc2n1CC(O)c1ccc(Cl)c(Cl)c1 (stereo unspecified) | 18.6
11 | O=C(Cn1ncc(Cl)c(Cl)c1=O)N1CCc2ccccc21 | 5.07
12 | Cc1[nH]c2ccccc2c1C(=O)CCl | 31.8
13 | COc1cc(/C=N/NC(N)=O)c(Br)cc1OCC(=O)Nc1ccccc1C | 32.8
14 | Cc1nc2ccccc2n1/N=C/c1ccc([N+](=O)[O-])s1 | 10.3
15 | O=C(CNc1cccc2ccccc12)N/N=C/c1ccc([N+](=O)[O-])o1 | 20
16 | COc1cc2c(cc1OC)C(c1ccccc1)N(C(=O)CCl)CC2 (stereo unspecified) | 18
17 | COc1ccc(S(=O)(=O)N(C(C)=O)c2ccc(OC(C)=O)c3ccccc23)cc1[N+](=O)[O-] | 4.21
18 | CCN1CCCC1CNC(=O)c1ccc2c(c1)NC(=O)/C(=C\c1ccc(C)cc1)S2 (stereo unspecified) | 20
19 | CC1=NNC(=O)/C1=C\c1cn(-c2ccccc2)nc1-c1ccc(F)cc1 | 36.5
20 | CN(C)CCCNC(=O)/C(=C\c1ccc(-c2ccc(Br)cc2)o1)NC(=O)c1ccccc1 | 17.4
21 | CC(C)C(CCNC1CCN(C)CC1)c1ccc(Cl)cc1 (stereo unspecified) | 4.04
22 | Cc1ccc(C(=O)N/N=C/c2ccc([N+](=O)[O-])s2)cc1 | 14.8
23 | CC1CCN(CC(CS(=O)(=O)c2ccc([N+](=O)[O-])cc2)N2CCC(C)CC2)CC1 (stereo unspecified) | 18.6
24 | O=C(Nc1ccc(N2CCN(C(=O)c3ccccc3)CC2)cc1)c1ccc([N+](=O)[O-])o1 | 16.7
25 | CCN1CCN(C2=C(NS(=O)(=O)c3ccc(Br)cc3)C(=O)c3ccccc3C2=O)CC1 | 17.7
26 | CC1(C)CC(NC(=O)c2ccc(Cl)c(S(=O)(=O)N(Cc3ccccc3)c3ccccc3)c2)CC(C)(C)N1 | 17.4
